This passage reports Activity and IC50 results from ChEMBL document CHEMBL1142623, “Phytotoxic compounds from the new coprophilous fungus guanomyces polythrix” (J Nat Prod, 2000).

pIC50: −log10 of the molar value. Calls of active or inactive are those of the source. The calls are words filed in the database; no cut-off is given here.

Test [1] has as its target Calmodulin (Spinacia oleracea) (UniProt P04353). The experiment in a line: Binding affinity to spinach calmodulin at 0.033 ug/mL after 1.5 hrs by electrophoretic mobility assay presence of EGTA. In short, it runs like this:
(§1)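 Commercial spinach or bovine brain calmodulin, 2-µg samples, pretreated with compound for 1.5 h at 30 °C in presence of 1 mM CaCl2 or EGTA, then run on 15% polyacrylamide SDS-PAGE gels. Binding judged by shift in electrophoretic mobility relative to untreated calmodulin under the same condition (Ca2+ vs EGTA).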

The target is the same in test [2]. As to the kind of experiment: Binding affinity to spinach calmodulin at 0.033 ug/mL after 1.5 hrs by electrophoretic mobility assay in presence of calcium chloride. The procedure, abridged: as §1
Another test concerns Echinochloa crus-galli. The experiment in a line: Phytotoxicity against Echinochloa crusgalli assessed as inhibition of radicle elongation. In kind it is functional, organism-based. The procedure, abridged:
(§2)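 Seedling radicle growth assay at 28 °C. Pure compounds tested at 1, 10 and 100 µg mL-1, with 2,4-D as positive control. Results analysed by ANOVA (p < 0.05). IC50 calculated by Probit analysis from percent radicle growth inhibition.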

For test [3], the system named is Amaranthus hypochondriacus. The experiment in a line: Phytotoxicity against Amaranthus hypochondriacus assessed as inhibition of radicle elongation. The class given is functional, organism-based. In short, it runs like this: as §2
For test [4], the target named is Calmodulin (Bos taurus) (UniProt P62157). As to the kind of experiment: Binding affinity to bovine brain calmodulin at 0.033 ug/mL after 1.5 hrs by electrophoretic mobility assay in presence of calcium chloride. In short, it runs like this: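 Bovine brain calmodulin (2 µg samples) pretreated with isolates at 0.033 µg/mL plus 1 mM CaCl2 for 1.5 h at 30 °C. Mobility then compared against untreated calmodulin on 15% polyacrylamide SDS-PAGE. A parallel condition used EGTA in place of Ca2+.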

For test [5] the target is unchanged. As to the kind of experiment: Binding affinity to bovine brain calmodulin at 0.033 ug/mL after 1.5 hrs by electrophoretic mobility assay in presence of EGTA. The procedure, abridged:
as §1

`COc1cc(OC)c2c(O)c3c(cc2c1)O[C@@H](C)[C@H](C)C3=O`: the outcome (in test [1]; in test [2]; at Calmodulin (Bos taurus) [4]) was Active. In addition, the values for the pIC50 (in the test on Echinochloa crus-galli; in test [3]) were 3.92 and 4.00, respectively. Besides, the result on Calmodulin (Bos taurus) [5] was inactive.

As to `COc1cc(OC)c2c(O)c3c(=O)cc(C)oc3cc2c1` [RUBROFUSARIN B], the outcome (in test [1]; in test [2]; at Calmodulin (Bos taurus) [4]) was Active. Further, the pIC50 (as a rule, the negative decadic logarithm of the IC50, by convention in mol/L) was 4.06 with Echinochloa crus-galli and 4.89 in test [3]. In addition, the outcome at Calmodulin (Bos taurus) [5] was inactive.

As to `O=C(O)COc1ccc(Cl)cc1Cl` [2,4-DICHLOROPHENOXYACETIC ACID], the negative-log IC50 (pIC50) with Echinochloa crus-galli was 3.06; in test [3] it was 3.74.

Turning to `Cc1cc(O)c2c(c1)C(=O)c1cc(O)cc(O)c1C2=O` [EMODIN], the outcome (in test [1]; in test [2]; on Calmodulin (Bos taurus) [4]) was Active. The pIC50 is 4.70 in the test with Echinochloa crus-galli and 3.89 in test [3]. Besides, the result at Calmodulin (Bos taurus) [5] was inactive.

`COc1cc(OC)c2c(O)c3c(cc2c1)O[C@@H](C)CC3=O`: the result (in test [1]; in test [2]; at Calmodulin (Bos taurus) [4]) was Active. Also, the negative logarithm of the IC50 (pIC50) in the test on Echinochloa crus-galli was 4.06; in test [3], 4.64. Besides, the outcome at Calmodulin (Bos taurus) [5] was inactive.

For the molecule `COC(=O)c1ccc(O)cc1` [METHYLPARABEN], the result (in test [1]; in test [2]; at Calmodulin (Bos taurus) [4]) was Active. In addition, the pIC50 in the test on Echinochloa crus-galli is 3.20; in test [3], 4.64. On Calmodulin (Bos taurus) [5], the result was inactive.

In the case of `COc1cc(OC)c2c(O)c3c(c(OC)c2c1)O[C@@H](C)[C@H](C)C3=O`, the result (in test [1]; in test [2]; at Calmodulin (Bos taurus) [5]) was Active. The negative logarithm of the IC50 (pIC50) is 4.21 with Echinochloa crus-galli and 4.19 in test [3].

Turning to `COc1cc(OC)c2c(O)c3c(=O)c(C)c(C)oc3cc2c1`, the outcome (in test [1]; in test [2]; on Calmodulin (Bos taurus) [4]) was Active. The negative-log IC50 (pIC50) in the test with Echinochloa crus-galli was 3.77; in test [3], 4.10. In addition, the result at Calmodulin (Bos taurus) [5] was inactive.

On to `COc1cc(OC)c2c(O)c3c(c(OC)c2c1)O[C@@H](C)CC3=O`, for which the result (in test [1]; in test [2]; at Calmodulin (Bos taurus) [4]) was Active. Besides, the figures for the pIC50 (in the test on Echinochloa crus-galli; in test [3]) were 4.40 and 4.89, respectively. On Calmodulin (Bos taurus) [5], the result was inactive.

In the case of `CC1=C2C(=CO[C@H](C)[C@H]2C)C(O)=C(C(=O)O)C1=O` [CITRININ], the result (in test [1]; in test [2]; on Calmodulin (Bos taurus) [4]) was Active. Moreover, the figures for the negative logarithm of the IC50 (pIC50) (in the test with Echinochloa crus-galli; in test [3]) were 4.20 and 4.26, respectively. For the same molecule, the result on Calmodulin (Bos taurus) [5] was inactive.
